# Laboratory results from article PMC9292875 (British Journal of Clinical Pharmacology, 2021).
# Where “and” joins values, the source holds several entries; their conditions need not be identical. Identical values can stand only once.
# What was measured:
# [1] = system: patients with advanced solid malignancies; test: Exploratory graphical analysis of model assumptions; type: in vivo, human
# Procedure, shortened: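 Before modelling, first-dose paired data were plotted to check four assumptions: no drug effect on heart rate; a suitable HR correction (RR versus uncorrected QT, QTcF and QTcB); no hysteresis (mean ΔQTcF against concentration, joined in time order per dose); and linearity (loess smooth, linear regression, binned means). Sampling was at baseline, 1, 2, 6 and 24 h (escalation/expansion) or at baseline, 2 and 4–6 h (mutation cohorts).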
# [2] = Plasma pharmacokinetics of capivasertib; type: in vivo, human
# [3] = system: patients with advanced solid malignancies; type: in vivo, human; conditions: linear mixed-effects model parameter estimate
# Procedure, shortened: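 The model was a prespecified linear mixed-effects structure for placebo-free oncology trials. It regressed baseline-adjusted QTcF on plasma concentration, with random intercept and slope, plus a fixed effect for baseline QTcF centred on the overall baseline mean. Fitting used restricted maximum likelihood, assuming normal random effects and residuals. Only first-dose data were used (503 time-matched points, 180 patients). Fit was checked with goodness-of-fit plots.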
# patients = conditions: available clinical data; cited from earlier work
# [4] = system: patients with advanced solid malignancies; test: Categorical evaluation of QTc, PR and QRS intervals; type: in vivo, human; conditions: of 180 patients
# Procedure, shortened: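 Patients received single twice-daily-regimen doses of 80–800 mg, either continuous or intermittent. A 12-lead digital ECG was recorded after at least 10 min semi-supine rest. Triplicate tracings were taken about 5 min apart at each time point and averaged, then read centrally. Thresholds were QTc ≥450, ≥480 and ≥500 ms; ΔQTc ≥30 and ≥60 ms; PR ≥200 ms; and QRS ≥110 ms.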
structure (smiles),measurement,setting,value
"NC1(C(=O)N[C@@H](CCO)c2ccc(Cl)cc2)CCN(c2ncnc3[nH]ccc23)CC1 [capivasertib, 4‐amino‐N‐[(1S)‐1‐(4‐chlorophenyl)‐3‐hydroxypropyl]‐1‐(7H‐pyrrolo[2,3‐d]pyrimidin‐4‐yl)piperidine‐4‐carboxamide]",Time to maximum ΔQTcF,[1]; after administration of first dose,≤ 2 h
same,ΔHR (change in heart rate),"[1]; after first dose, small decrease at 1 hour, not dose-dependent",≤ 10 beats per minute
same,Time delay between concentration and ΔQTcF (hysteresis plots),[1]; in vivo,No evidence of a time‐delay
same,Drug accumulation,[2]; 4 days on/3 days off intermittent schedule,less than twofold
same,Time at which Cmax was reached after dosing,[2]; after first dose,approximately 2 hours
same,ɛ Residual variability,[3],6.452 ms
same,η0 Random effect for intercept,[3],5.350 ms
same,θ0 Intercept,[3],-0.269 ms
same,θ1 Slope of capivasertib concentration vs ΔQTcF,[3],0.003 ms/(ng/mL) and 0.00337 ms/(ng/mL)
same,θ2 Impact of baseline QTcF on ΔQTcF,[3],−0.119
same,Reports of serious cardiac events or ECG changes,patients,"no reports of sudden death, torsades de pointes, seizures or electrocardiogram (ECG) changes that were considered serious"
same,Patients with QRS ≥ 110 ms,[4]; doses from 80 mg to 800 mg,5.0%
same,Patients with QTcF ≥ 480 ms,[4]; single doses 80-800 mg,No patients
same,Patients with ΔQTcF ≥ 60 ms,[4]; single doses 80-800 mg,No patients
